{
  "source": "ChEMBL document CHEMBL1800034",
  "about": "“A synthetic 7,8-dihydroxyflavone derivative promotes neurogenesis and exhibits potent antidepressant effect” (J Med Chem, 2010)",
  "key": {"[1]": {"test_system": "Mus musculus", "test": "Agonist activity at TrkB in C57BL/6J mouse brain assessed as TrkB 706 phosphorylation at 1 mg/kg, po at 1 hr by immunoblotting", "assay_type": "functional, organism-based", "design": "dose 1 mg/kg", "how_it_was_run": "(§1)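 C57BL/6J mice got a single oral dose of 1 mg/kg. Brains were collected at several time points, about 1 to 16 h after dosing. Lysates were immunoblotted for TrkB phosphorylation and for downstream Akt and MAPK phosphorylation.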"}, "[2]": {"molecular_target": "BDNF/NT-3 growth factors receptor (Rattus norvegicus) (UniProt Q63604)", "sequence (Q63604 whole entry)": "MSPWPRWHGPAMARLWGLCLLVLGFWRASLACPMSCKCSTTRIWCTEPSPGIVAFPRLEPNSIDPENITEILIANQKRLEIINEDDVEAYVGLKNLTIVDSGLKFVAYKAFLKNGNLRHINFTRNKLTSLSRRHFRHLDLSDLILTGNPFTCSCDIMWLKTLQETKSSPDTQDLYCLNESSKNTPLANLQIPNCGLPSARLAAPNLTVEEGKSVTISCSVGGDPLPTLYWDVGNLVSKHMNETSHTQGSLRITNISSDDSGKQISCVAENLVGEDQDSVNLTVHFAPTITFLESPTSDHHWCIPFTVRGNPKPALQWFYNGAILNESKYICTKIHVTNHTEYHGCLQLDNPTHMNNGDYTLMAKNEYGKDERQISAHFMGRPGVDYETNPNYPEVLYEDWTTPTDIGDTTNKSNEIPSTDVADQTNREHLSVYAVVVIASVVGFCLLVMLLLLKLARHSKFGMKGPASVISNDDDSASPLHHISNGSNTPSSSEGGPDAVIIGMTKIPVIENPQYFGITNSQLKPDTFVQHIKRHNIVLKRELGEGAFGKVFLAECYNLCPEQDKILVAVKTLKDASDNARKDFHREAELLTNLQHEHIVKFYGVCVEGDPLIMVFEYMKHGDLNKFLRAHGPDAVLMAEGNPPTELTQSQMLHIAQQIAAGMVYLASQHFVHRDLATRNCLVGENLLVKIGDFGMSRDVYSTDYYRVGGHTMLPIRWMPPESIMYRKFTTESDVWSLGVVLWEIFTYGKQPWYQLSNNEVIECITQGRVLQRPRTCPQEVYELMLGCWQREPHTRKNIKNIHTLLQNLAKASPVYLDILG", "test": "Agonist activity at TrkB in E17 rat primary rat cortical neurons assessed as AKT phosphorylation at Ser 473 at 10 nM after 15 mins by titration assay", "assay_type": "functional", "how_it_was_run": "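Primary cortical neurons were incubated with graded concentrations, starting at 10 nM, for 15 min. Phospho-Akt Ser473 was measured by sandwich ELISA on 20 µg of lysate. Data come from 2 replicated experiment sets, given as mean ± SEM. Comparisons used one-way ANOVA against control and Student's t-test between compounds.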"}, "[3]": {"test_system": "Mus musculus", "test": "Toxicity in C57BL/6J mouse assessed as pathological changes in kidney at 5 mg/kg, po for 3 weeks", "assay_type": "organism-based", "design": "dose 5 mg/kg, route oral", "conditions": "in vivo, 504 h", "how_it_was_run": "(§2)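 Mice were dosed orally at 5 mg/kg for 3 weeks, with saline-treated controls. Major organs were examined for pathological changes, and a complete blood count was done.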"}, "[4]": {"test_system": "Mus musculus", "test": "Antidepressant activity in C57BL/6J mouse assessed as decrease in immobility at 5 mg/kg, po administered for 21 days measured last 4 mins of total 6 mins observation time by forced swim test", "assay_type": "functional, organism-based", "design": "dose 5 mg/kg", "how_it_was_run": "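Male C57BL/6J mice, 2–3 months old, were gavaged with saline or compound at 5 mg/kg for 21 days. Mice were acclimated to the test room for 2 days. There was no pre-swim. Each mouse swam for 6 min in a 16 cm cylinder of water 14 cm deep at 24 °C. Immobility was scored blind over the last 4 min; mean ± SEM, ANOVA.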"}, "[5]": {"test_system": "HEK293", "test": "Cytotoxicity against human HEK293 cells assessed as cell death at 50 to 50000 nM after 24 hrs by LDH assay", "assay_type": "cell-based", "conditions": "hek293, 24 h, 50 µM"}, "[6]": {"test_system": "Mus musculus", "test": "Neuroprotective activity in C57BL/6J mouse assessed as inhibition of kainic acid-induced caspase 3 activation in hippocampus region at 5 mg/kg, po administered 2 to 8 hrs prior to kainic acid challenge measured after 8 hrs by immunoblotting", "assay_type": "functional, organism-based", "design": "dose 5 mg/kg"}, "[7]": {"test_system": "Mus musculus", "test": "Toxicity in C57BL/6J mouse assessed as pathological changes in testis at 5 mg/kg, po for 3 weeks", "assay_type": "organism-based", "design": "dose 5 mg/kg, route oral", "conditions": "in vivo, 504 h", "how_it_was_run": "as §2"}, "[8]": {"test_system": "Mus musculus", "test": "Induction of neurogenesis in C57BL/6J mouse hippocampus dentate gyrus assessed as progenitor cell proliferation at 5 mg/kg, po administered for 21 days by DAPI and BrdU staining based fluorescence microscopy", "assay_type": "functional, organism-based", "design": "dose 5 mg/kg", "how_it_was_run": "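Adult male C57BL/6J mice were gavaged at 5 mg/kg for 21 days and then given BrdU at 50 mg/kg i.p. Mice were perfused with 4% paraformaldehyde 2 h later. Paraffin sections had citrate antigen retrieval and 2 N HCl treatment, then were stained with anti-BrdU-FITC at 4 °C for 16 h and with DAPI. BrdU-positive cells in the dentate gyrus were counted by fluorescence microscopy.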"}, "[9]": {"test_system": "Mus musculus", "test": "Antidepressant activity in TrkB F616A knock in mouse assessed as reduction of immobility time at 5 mg/kg, po administered for 21 days by forced swim test assay in presence of TrkB F616A inhibitor 1NMPP1", "assay_type": "functional, organism-based", "design": "dose 5 mg/kg"}, "[10]": {"test_system": "Mus musculus", "test": "Neuroprotective activity in po dosed C57BL/6J mouse assessed as TrkB phosphorylation in brain by titration assay", "assay_type": "functional, organism-based"}, "[11]": {"test_system": "Mus musculus", "test": "Toxicity in C57BL/6J mouse assessed as pathological changes in brain cortex at 5 mg/kg, po for 3 weeks", "assay_type": "organism-based", "design": "dose 5 mg/kg, route oral", "conditions": "in vivo, 504 h", "how_it_was_run": "as §2"}, "[12]": {"test_system": "Mus musculus", "test": "Neuroprotective activity in TrkB F616A knock in mouse assessed as inhibition of kainic acid-induced caspase 3 activation in brain homogenates at 5 mg/kg, po administered 4 hrs prior to kainic acid challenge measured after 4 days by immunoblotting in presence of TrkB F616A inhibitor 1NMPP1", "assay_type": "functional, organism-based", "design": "dose 5 mg/kg", "how_it_was_run": "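TrkB F616A knock-in mice, 2–3 months old, were given 1NMPP1 at 25 µM in drinking water one day beforehand. They were then gavaged with compound at 5 mg/kg, followed 4 h later by kainic acid at 20 mg/kg. Brains were taken 4 days later, homogenized and ultracentrifuged. 40 µg of supernatant was immunoblotted.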"}, "[13]": {"test_system": "Mus musculus", "test": "Toxicity in C57BL/6J mouse assessed as affect on complete blood count analysis at 5 mg/kg, po for 3 weeks", "assay_type": "organism-based", "design": "dose 5 mg/kg, route oral", "conditions": "in vivo, 504 h", "how_it_was_run": "as §2"}, "[14]": {"test_system": "Mus musculus", "test": "Toxicity in C57BL/6J mouse assessed as pathological changes in intestine at 5 mg/kg, po for 3 weeks", "assay_type": "organism-based", "design": "dose 5 mg/kg, route oral", "conditions": "in vivo, 504 h", "how_it_was_run": "as §2"}, "[15]": {"test_system": "Mus musculus", "test": "Agonist activity at TrkB in C57BL/6J mouse brain lysate assessed as TrkB phosphorylation at Y817 at 5 mg/kg, po administered for 21 days by immunoblotting", "assay_type": "functional, organism-based", "design": "dose 5 mg/kg", "how_it_was_run": "(§3)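 Adult male C57BL/6J mice, 8 per group, dosed orally by gavage once daily for 21 days; saline was the vehicle. Brain lysates were immunoblotted with anti-p-TrkA 794 and anti-p-TrkB 817.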"}, "[16]": {"test_system": "Mus musculus", "test": "Toxicity in C57BL/6J mouse assessed as pathological changes in heart at 5 mg/kg, po for 3 weeks", "assay_type": "organism-based", "design": "dose 5 mg/kg, route oral", "conditions": "in vivo, 504 h", "how_it_was_run": "as §2"}, "[17]": {"test_system": "Mus musculus", "test": "Agonist activity at TrkA in C57BL/6J mouse brain lysate assessed as TrkA phosphorylation at Y794 at 5 mg/kg, po administered for 21 days by immunoblotting", "assay_type": "functional, organism-based", "design": "dose 5 mg/kg", "how_it_was_run": "as §3"}, "[18]": {"test_system": "Mus musculus", "test": "Toxicity in C57BL/6J mouse assessed as pathological changes in hippocampus at 5 mg/kg, po for 3 weeks", "assay_type": "organism-based", "design": "dose 5 mg/kg, route oral", "conditions": "in vivo, 504 h", "how_it_was_run": "as §2"}, "[19]": {"test_system": "Mus musculus", "test": "Agonist activity at TrkB in C57BL/6J mouse brain assessed as TrkB 706 phosphorylation at 1 mg/kg, po at 1 to 2 hrs by immunoblotting", "assay_type": "functional, organism-based", "design": "dose 1 mg/kg", "how_it_was_run": "as §1"}, "[20]": {"test_system": "HEK293", "test": "Cytotoxicity against human HEK293 cells assessed as inhibition of cell proliferation at up to 50 uM by MTT assay", "assay_type": "cell-based"}, "[21]": {"test_system": "Mus musculus", "test": "Neuroprotective activity in C57BL/6J mouse assessed as inhibition of kainic acid-induced caspase 3 activation in hippocampus region at 5 mg/kg, po administered 2 to 8 hrs prior to kainic acid challenge measured after 4 hrs by immunoblotting", "assay_type": "functional, organism-based", "design": "dose 5 mg/kg"}, "[22]": {"test": "Cytotoxicity at E17 rat primary cortical neurons assessed as cell death at 5 uM by LDH assay", "assay_type": "cell-based", "conditions": "cerebral cortex neuron"}, "[23]": {"test_system": "Mus musculus", "test": "Toxicity in C57BL/6J mouse assessed as pathological changes in muscle at 5 mg/kg, po for 3 weeks", "assay_type": "organism-based, Muscle tissue", "design": "dose 5 mg/kg, route oral", "conditions": "in vivo, 504 h", "how_it_was_run": "as §2"}, "[24]": {"molecular_target": "BDNF/NT-3 growth factors receptor (Rattus norvegicus) (UniProt Q63604)", "test": "Agonist activity at TrkB in E16 rat embryonic cortical neurons assessed as inhibition of glutamate-induced caspase 3 activation at 50 to 500 nM after 30 mins followed by 16 hrs of 50 uM glutamate-challenge by ELISA", "assay_type": "functional", "how_it_was_run": "(§4)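 Cortical neurons from E16 rat embryos were pretreated with the indicated compound concentrations for 30 min. They were then challenged with 50 µM glutamate for 16 h. Active caspase-3 in the lysates was measured by ELISA.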"}, "[25]": {"test_system": "Mus musculus", "test": "Toxicity in C57BL/6J mouse assessed as pathological changes in lungs at 5 mg/kg, po for 3 weeks", "assay_type": "organism-based", "design": "dose 5 mg/kg, route oral", "conditions": "in vivo, 504 h", "how_it_was_run": "as §2"}, "[26]": {"test_system": "Mus musculus", "test": "Toxicity in C57BL/6J mouse assessed as pathological changes in liver at 5 mg/kg, po for 3 weeks", "assay_type": "organism-based", "design": "dose 5 mg/kg, route oral", "conditions": "in vivo, 504 h", "how_it_was_run": "as §2"}, "[27]": {"molecular_target": "BDNF/NT-3 growth factors receptor (Rattus norvegicus) (UniProt Q63604)", "test": "Agonist activity at TrkB in E16 rat embryonic cortical neurons assessed as inhibition of glutamate-induced caspase 3 activation at 10 nM after 30 mins followed by 16 hrs of 50 uM glutamate-challenge by ELISA", "assay_type": "functional", "how_it_was_run": "as §4"}, "[28]": {"molecular_target": "BDNF/NT-3 growth factors receptor (Rattus norvegicus) (UniProt Q63604)", "test": "Agonist activity at TrkB in E17 rat primary cortical neurons assessed as TrkB phosphorylation at 817 at 500 nM after 15 mins by immunoblotting", "assay_type": "functional, cell-based", "conditions": "Cerebral cortex neuron", "how_it_was_run": "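Rat cortical neurons from E17 embryos, 13 DIV, were treated with 500 nM compound for 15 min. Lysates were run on 10% SDS-PAGE and immunoblotted with p-TrkB Y817 antibody at 1:20,000–40,000.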"}, "[29]": {"test_system": "Mus musculus", "test": "Toxicity in C57BL/6J mouse assessed as pathological changes in spleen at 5 mg/kg, po for 3 weeks", "assay_type": "organism-based", "design": "dose 5 mg/kg, route oral", "conditions": "in vivo, 504 h", "how_it_was_run": "as §2"}},
  "note": "Calls of active or inactive are those of the source. The rule behind the calls is not given here.",
  "data": [
    {"smiles": "O=c1cc(-c2ccccc2)oc2c(O)c(O)ccc12", "note": "[7,8-DIHYDROXYFLAVONE]", "values": [
      {"measurement": "Activity", "setting": "[1]", "value": "Active"},
      {"measurement": "Activity", "setting": "[2]", "value": "Active"},
      {"measurement": "Activity", "setting": "[3]", "value": "Non-toxic"},
      {"measurement": "Activity", "setting": "[4]", "value": "Active"},
      {"measurement": "Activity", "setting": "[5]", "value": "Non-toxic"},
      {"measurement": "inhibition", "setting": "[6]", "value": "Active"},
      {"measurement": "Activity", "setting": "[7]", "value": "Non-toxic"},
      {"measurement": "Activity", "setting": "[8]", "value": "Active"},
      {"measurement": "Activity", "setting": "[9]", "value": "inactive"},
      {"measurement": "Activity", "setting": "[10]", "value": "Dose-dependent effect"},
      {"measurement": "Activity", "setting": "[11]", "value": "Non-toxic"},
      {"measurement": "inhibition", "setting": "[12]", "value": "inactive"},
      {"measurement": "Activity", "setting": "[13]", "value": "Non-toxic"},
      {"measurement": "Activity", "setting": "[14]", "value": "Non-toxic"},
      {"measurement": "Activity", "setting": "[15]", "value": "Active"},
      {"measurement": "Activity", "setting": "[16]", "value": "Non-toxic"},
      {"measurement": "Activity", "setting": "[17]", "value": "inactive"},
      {"measurement": "Activity", "setting": "[18]", "value": "Non-toxic"},
      {"measurement": "Activity", "setting": "[19]", "value": "Active"},
      {"measurement": "Activity", "setting": "[20]", "value": "Non-toxic"},
      {"measurement": "inhibition", "setting": "[21]", "value": "Active"},
      {"measurement": "Activity", "setting": "[22]", "value": "Non-toxic"},
      {"measurement": "Activity", "setting": "[23]", "value": "Non-toxic"},
      {"measurement": "Activity", "setting": "[24]", "value": "Active"},
      {"measurement": "Activity", "setting": "[25]", "value": "Non-toxic"},
      {"measurement": "Activity", "setting": "[26]", "value": "Non-toxic"},
      {"measurement": "inhibition", "setting": "[27]", "value": "Active"},
      {"measurement": "Activity", "setting": "[28]", "value": "Active"},
      {"measurement": "Activity", "setting": "[29]", "value": "Non-toxic"}
    ]}
  ]
}
